Data on 25 molecules can be found in ChEMBL document CHEMBL1138002, “Synthesis and biological evaluation of thiazolidine-2,4-dione and 2,4-thione derivatives as inhibitors of translation initiation” (2004).

What all share (format): functional
A short description of test [1]: Ratio of intensity of phosphorylation of phosphorylated eIF2a to the intensity of the total eIF2a was determined. Put shortly: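 Cells exposed to drug at 5 µM; extracts analysed by Western blot with phospho-Ser51-specific rabbit anti-eIF2a and mouse monoclonal total eIF2a antibodies, quantified by infrared imaging. Phospho/total eIF2a intensity ratio normalized to DMSO; TRO positive, DMSO negative control; mean ± SD of three determinations.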

Test [2] has as its system A549. The experiment in a line: Inhibition of human lung cancer cell line (A549) growth by 50% in sulforhodamine-B assay. Summed up: (§1)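 Human A549 lung cancer cells; growth inhibition read by sulforhodamine B assay, staining cellular protein content. GI50 taken as concentration needed to inhibit 50% of cell proliferation. DMSO negative control, troglitazone (TRO) positive control; mean ± SD from three determinations.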

Test [3] relates to A549. The experiment in a line: Inhibition of human lung cancer cell line (A549) by 50% in sulforhodamine B assay. Summed up: as §1
For orientation: In SRB staining, fixed cells bind dye roughly in proportion to their protein.

For `O=C1NC(=O)/C(=C/c2cc(Cl)ccc2OCc2ccccc2)S1`, the Ratio in test [1] was 4.52. For the same molecule, in the test on A549 [2], it took 5 µM to inhibit growth by half (GI50).

Regarding `O=C1NC(=S)S/C1=C\c1cc(Br)ccc1OCc1ccccc1`, the Ratio in test [1] is 1.4. It took 7 µM to inhibit growth in the test with A549 [2] by half (GI50).

For the molecule `O=C1NC(=S)S/C1=C\c1cc(Cl)ccc1OCc1ccccc1`, in test [1], the Ratio came to 1.76. For the same molecule, the GI50 (as a rule, the concentration at which growth is held to half of that of the control) with A549 [2] is 5 µM.

Regarding `CC(C)(C)c1ccc(OCc2ccccc2)c(/C=C2\SC(=O)NC2=O)c1`, the Ratio in test [1] was found to be 6.98. Moreover, it took 2 µM to inhibit growth in the test with A549 [2] by half (GI50).

Turning to `O=C1NC(=O)/C(=C/c2cc(-c3ccccc3)ccc2OCc2ccccc2)S1`, the Ratio in test [1] worked out at 0.76. Further, it took 2 µM to inhibit growth in the test on A549 [2] by half (GI50).

For `CC(C)(C)c1ccc(-c2ccc(OCc3ccccc3)c(/C=C3\SC(=O)NC3=O)c2)cc1`, the Ratio in test [1] worked out at 1.16. In the test with A549 [2], this molecule showed a GI50 of 2 µM.

Consider `O=C1NC(=O)/C(=C/c2cc([N+](=O)[O-])ccc2OCc2ccccc2)S1`, for which the Ratio in test [1] came to 0.89. The same molecule displayed a GI50 in the test on A549 [2] of 14 µM.

As to `CC(C)(C)c1ccc(-c2ccc(OCc3ccccc3)c(/C=C3\SC(=S)NC3=O)c2)cc1`, the Ratio in test [1] turned out to be 1.37. For the same molecule, in the test with A549 [2], the GI50 is 2 µM.

As to `O=C1NC(=S)S/C1=C\c1cc(F)ccc1OCc1ccccc1`, the Ratio in test [1] was determined as 5.02. This molecule displayed a GI50 in the test on A549 [2] of 9 µM.

In the case of `O=C1NC(=S)S/C1=C\c1cc(N2CCOCC2)ccc1OCc1ccccc1`, the Ratio in test [1] amounted to 0.92. Also, the GI50 in the test on A549 [2] was found to be 5 µM.

Regarding `Cc1ccc(OCc2ccccc2)c(/C=C2\SC(=S)NC2=O)c1`, the Ratio in test [1] turned out to be 4.15. For the same molecule, growth in the test with A549 [2] was halved (GI50) at 6 µM.

For the molecule `O=C1NC(=O)/C(=C/c2cc(F)ccc2OCc2ccccc2)S1`, the Ratio in test [1] worked out at 0.72. Moreover, halving of growth with A549 [2] (GI50) required 4 µM.

For the molecule `COc1ccc(OCc2ccccc2)c(/C=C2\SC(=O)NC2=O)c1`, the Ratio in test [1] stood at 0.98. In the test with A549 [2], this molecule displayed a GI50 of 14 µM.

Turning to `O=C1NC(=S)S/C1=C\c1cc(-c2ccccc2)ccc1OCc1ccccc1`, the Ratio in test [1] turned out to be 2.35. Also, the GI50 in the test with A549 [2] was found to be 4 µM.

As to `COc1ccc(OCc2ccccc2)c(/C=C2\SC(=S)NC2=O)c1`, the Ratio in test [1] stood at 0.94. Further, growth in the test on A549 [2] was halved (GI50) at 7 µM.

Take `O=C1NC(=S)S/C1=C\c1ccccc1OCc1ccccc1`: the Ratio in test [1] came out at 1.17. The same molecule registered a GI50 in the test on A549 [2] of 13 µM.

For `O=C1NC(=O)/C(=C/c2ccccc2OCc2ccccc2)S1`, the Ratio in test [1] was determined as 0.92. Besides, the GI50 with A549 [2] came to 35 µM.

Turning to `O=C1NC(=S)SC1Cc1cc(Cl)ccc1OCc1ccccc1` (stereo not given), the Ratio in test [1] is 1.25. The same molecule registered a GI50 in the test on A549 [2] of 29 µM.

On to `O=C1NC(=S)S/C1=C\c1cc([N+](=O)[O-])ccc1OCc1ccccc1`, for which, in test [1], the Ratio was 3.49. The same molecule registered a GI50 in the test on A549 [2] of 5 µM.

For `CC(C)(C)c1ccc(OCc2ccccc2)c(CC2SC(=O)NC2=O)c1` (stereo not given), the Ratio in test [1] is 0.79. Further, the GI50 in the test on A549 [3] stood at 12 µM.

Turning to `Cc1c(C)c2c(c(C)c1O)CCC(C)(COc1ccc(CC3SC(=O)NC3=O)cc1)O2` (stereo not given) [TROGLITAZONE], the Ratio in test [1] was found to be 2.12. The molecule also had a GI50 in the test on A549 [3] of 15 µM.

For the molecule `CC(C)(C)c1ccc(OCc2ccccc2)c(/C=C2\SC(=S)NC2=O)c1`, the Ratio in test [1] turned out to be 1.97. Also, the GI50 in the test with A549 [2] is 7 µM.

As to `Cc1ccc(OCc2ccccc2)c(/C=C2\SC(=O)NC2=O)c1`, the Ratio in test [1] was 1.94. Also, the GI50 in the test on A549 [2] amounted to 8 µM.

For the molecule `O=C1NC(=S)S/C1=C\c1cc(N2CCCCC2)ccc1OCc1ccccc1`, the Ratio in test [1] is 0.75. This molecule also yielded a concentration for 50% growth inhibition (GI50) in the test on A549 [2] of 3 µM.

Consider `O=C1NC(=O)/C(=C/c2cc(Br)ccc2OCc2ccccc2)S1`, for which, in test [1], the Ratio stood at 4.05. This molecule returned a GI50 in the test on A549 [2] of 5 µM.
